From ChEMBL document CHEMBL5247578, “Effective synthesis of benzimidazoles-imidazo[1,2-a]pyrazine conjugates: A comparative study of mono-and bis-benzimidazoles for antitumor activity” (Eur J Med Chem, 2019)

Experiments:
[1] = test system: Calf thymus DNA; experiment: Binding affinity to calf thymus DNA assessed as fluorescence quenching intensity at 5 uM at temperature of 298 K by fluorescence spectroscopic method relative to control; assay type: nucleic-acid assay; conditions: Bos taurus
[2] = test system: PC-3; experiment: Antiproliferative activity against human PC-3 cells assessed as cell growth at 0.00000001 M incubated for 48 hrs by SRB assay relative to control; assay type: functional; conditions: dose 10 nM, read-out: Activity
[3] = test system: SK-MEL-28; experiment: Antiproliferative activity against human SK-MEL-28 cells assessed as cell growth at 0.00000001 M incubated for 48 hrs by SRB assay relative to control; assay type: functional; conditions: dose 10 nM, read-out: Activity
[4] = test system: PC-3; experiment: Antiproliferative activity against human PC-3 cells assessed as cell growth inhibition by measuring lethal concentration incubated for 48 hrs by sulforhodamine B assay; assay type: functional; conditions: read-out: LC50 (the source's name)
[5] = test system: SN12C; experiment: Antiproliferative activity against human SN12C cells assessed as cell growth inhibition by measuring lethal concentration incubated for 48 hrs by sulforhodamine B assay; assay type: functional; conditions: read-out: LC50 (the source's name)
[6] = test system: ACHN; experiment: Antiproliferative activity against human ACHN cells assessed as cell growth inhibition by measuring lethal concentration incubated for 48 hrs by sulforhodamine B assay; assay type: functional; conditions: read-out: LC50 (the source's name)
[7] = test system: MDA-MB-468; experiment: Growth inhibition against human MDA-MB-468 cells assessed as total growth inhibitory concentration incubated for 48 hrs by sulforhodamine B assay; assay type: functional
[8] = test system: ACHN; experiment: Growth inhibition against human ACHN cells assessed as total growth inhibitory concentration incubated for 48 hrs by sulforhodamine B assay; assay type: functional
[9] = test system: UACC-257; experiment: Growth inhibition against human UACC-257 cells assessed as total growth inhibitory concentration incubated for 48 hrs by sulforhodamine B assay; assay type: functional
[10] = test system: SNB-75; experiment: Growth inhibition against human SNB-75 cells assessed as total growth inhibitory concentration incubated for 48 hrs by sulforhodamine B assay; assay type: functional
[11] = test system: HL-60; experiment: Growth inhibition against human HL-60 cells assessed as total growth inhibitory concentration incubated for 48 hrs by sulforhodamine B assay; assay type: functional
[12] = test system: DU-145; experiment: Growth inhibition against human DU-145 cells incubated for 48 hrs by sulforhodamine B assay; assay type: functional
[13] = test system: IGROV-1; experiment: Growth inhibition against human IGROV-1 cells incubated for 48 hrs by sulforhodamine B assay; assay type: functional
[14] = test system: SK-MEL-5; experiment: Growth inhibition against human SK-MEL-5 cells incubated for 48 hrs by sulforhodamine B assay; assay type: functional
[15] = test system: HOP-62; experiment: Growth inhibition against human HOP-62 cells incubated for 48 hrs by sulforhodamine B assay; assay type: functional
[16] = test system: HL-60; experiment: Growth inhibition against human HL-60 cells incubated for 48 hrs by sulforhodamine B assay; assay type: functional
[17] = test system: OVCAR-4; experiment: Antiproliferative activity against human OVCAR-4 cells assessed as cell growth inhibition by measuring lethal concentration incubated for 48 hrs by sulforhodamine B assay; assay type: functional; conditions: read-out: LC50 (the source's name)
[18] = test system: SN12C; experiment: Antiproliferative activity against human SN12C cells assessed as cell growth at 0.0000001 M incubated for 48 hrs by SRB assay relative to control; assay type: functional; conditions: dose 100 nM, read-out: Activity
[19] = test system: NCI-H322M; experiment: Antiproliferative activity against human NCI-H322M cells assessed as cell growth at 0.000001 M incubated for 48 hrs by SRB assay relative to control; assay type: functional; conditions: read-out: Activity
[20] = test system: NCI-H460; experiment: Antiproliferative activity against human NCI-H460 cells assessed as cell growth at 0.000001 M incubated for 48 hrs by SRB assay relative to control; assay type: functional; conditions: read-out: Activity
[21] = test system: UACC-62; experiment: Antiproliferative activity against human UACC-62 cells assessed as cell growth at 0.000001 M incubated for 48 hrs by SRB assay relative to control; assay type: functional; conditions: read-out: Activity
[22] = test system: OVCAR-3; experiment: Antiproliferative activity against human OVCAR-3 cells assessed as cell growth at 0.000001 M incubated for 48 hrs by SRB assay relative to control; assay type: functional; conditions: read-out: Activity
[23] = test system: ACHN; experiment: Antiproliferative activity against human ACHN cells assessed as cell growth at 0.000001 M incubated for 48 hrs by SRB assay relative to control; assay type: functional; conditions: read-out: Activity
Outline: (§1)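 NCI-60 five-dose screen over 10^-4–10^-8 M (10-fold dilutions). Cells grown in RPMI 1640 with 5% FBS and 2 mM L-glutamine, seeded at 5,000–40,000 cells/well and preincubated 24 h. Drug from DMSO stock, 48 h at 37 °C, 5% CO2. Adherent cells TCA-fixed and stained with 0.4% SRB; A515 read. Percent growth = (Ti−Tz)/(C−Tz)×100, or (Ti−Tz)/Tz×100 when Ti<Tz.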

[24] = test system: RXF 393; experiment: Antiproliferative activity against human RXF 393 cells assessed as cell growth at 0.000001 M incubated for 48 hrs by SRB assay relative to control; assay type: functional; conditions: read-out: Activity
[25] = test system: MCF7; experiment: Antiproliferative activity against human MCF7 cells assessed as cell growth at 0.000001 M incubated for 48 hrs by SRB assay relative to control; assay type: functional; conditions: read-out: Activity
[26] = test system: Hs-578T; experiment: Antiproliferative activity against human Hs-578T cells assessed as cell growth at 0.000001 M incubated for 48 hrs by SRB assay relative to control; assay type: functional; conditions: read-out: Activity
Outline: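 NCI-60 five-dose mode, 10^-4 to 10^-8 M in 10-fold steps. RPMI 1640, 5% FBS, 2 mM L-glutamine; 24 h preincubation, then 48 h drug exposure at 37 °C. Stocks in DMSO at 400× the top concentration, diluted in medium with gentamicin. TCA fixation, SRB staining, absorbance at 515 nm. Percent growth from time-zero (Tz), control (C) and test (Ti) readings.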

[27] = test system: HOP-62; experiment: Antiproliferative activity against human HOP-62 cells assessed as cell growth at 0.00001 M incubated for 48 hrs by SRB assay relative to control; assay type: functional; conditions: read-out: Activity
Outline: (§2)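 NCI-60 five-dose screen (10^-4 to 10^-8 M). Cells grown in RPMI 1640 with 5% FBS and 2 mM L-glutamine, plated at 5,000-40,000 cells/well and preincubated 24 h. Drug given from DMSO stock, then 48 h at 37 °C, 5% CO2. For adherent lines, cells fixed with cold TCA, SRB-stained and read at 515 nm. Percent growth taken against time-zero and untreated control.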

[28] = test system: HOP-92; experiment: Antiproliferative activity against human HOP-92 cells assessed as cell growth at 0.00001 M incubated for 48 hrs by SRB assay relative to control; assay type: functional; conditions: read-out: Activity; outline: as §2
[29] = test system: OVCAR-8; experiment: Antiproliferative activity against human OVCAR-8 cells assessed as cell growth at 0.00001 M incubated for 48 hrs by SRB assay relative to control; assay type: functional; conditions: read-out: Activity
[30] = test system: NCI/ADR-RES; experiment: Antiproliferative activity against human NCI/ADR-RES cells assessed as cell growth at 0.00001 M incubated for 48 hrs by SRB assay relative to control; assay type: functional; conditions: read-out: Activity
[31] = test system: PC-3; experiment: Antiproliferative activity against human PC-3 cells assessed as cell growth at 0.00001 M incubated for 48 hrs by SRB assay relative to control; assay type: functional; conditions: read-out: Activity
[32] = test system: CCRF-CEM; experiment: Antiproliferative activity against human CCRF-CEM cells assessed as cell growth at 0.0001 M incubated for 48 hrs by SRB assay relative to control; assay type: functional; conditions: read-out: Activity; outline: as §1
[33] = test system: EKVX; experiment: Antiproliferative activity against human EKVX cells assessed as cell growth at 0.0001 M incubated for 48 hrs by SRB assay relative to control; assay type: functional; conditions: read-out: Activity; outline: as §2
[34] = test system: NCI-H460; experiment: Antiproliferative activity against human NCI-H460 cells assessed as cell growth at 0.0001 M incubated for 48 hrs by SRB assay relative to control; assay type: functional; conditions: read-out: Activity

Row | Compound | Activity [1] [%] | growth at 0.01 µM [2] [%] | growth at 0.01 µM [3] [%] | CC50 [4] [µM] | CC50 [5] [µM] | CC50 [6] [µM] | TGI [7] [µM] | TGI [8] [µM] | TGI [9] [µM] | TGI [10] [µM] | TGI [11] [µM] | GI50 [12] [µM] | GI50 [13] [µM] | GI50 [14] [µM] | GI50 [15] [µM] | GI50 [16] [µM] | CC50 [17] [µM] | growth at 0.1 µM [18] [%] | growth at 1 µM [19] [%] | growth at 1 µM [20] [%] | other results
1 | COc1ccc(-c2cn3ccnc3c(-c3ccc4ncn(C5CCCCC5)c4c3)n2)cc1 | 75 | 96 | 94 | > 100 | > 100 | > 100 | > 100 | > 100 | > 100 | > 100 | 5.05 | 1.07 | 0.921 | 0.698 | 1.09 | 1.06 | > 100 | 100 | 87 | 35 | growth at 1 µM [21]: 27%; growth at 1 µM [22]: 19%; growth at 1 µM [23]: 40%; growth at 1 µM [24]: 57%; growth at 1 µM [25]: 40%; growth at 1 µM [26]: 53%; growth at 10 µM [27]: -1%; growth at 10 µM [28]: 2%; growth at 10 µM [29]: 8%; growth at 10 µM [30]: -4%; growth at 10 µM [31]: 5%; growth at 100 µM [32]: 22%; growth at 100 µM [33]: 26%; growth at 100 µM [34]: 5%
2 | c1ccc(Cn2cnc3ccc(-c4nc(-c5ccc6c(c5)ncn6C5CCCCC5)cn5ccnc45)cc32)cc1 | 35 | 95 | 94 | > 100 | > 100 | > 100 | 4.43 | > 100 | 4.31 | 2.89 | 6.65 | 3.04 | 2.14 | 1.5 | 2.13 | 2.88 | > 100 | 101 | 89 | 96 | growth at 1 µM [21]: 87%; growth at 1 µM [22]: 94%; growth at 1 µM [23]: 87%; growth at 1 µM [24]: 62%; growth at 1 µM [25]: 87%; growth at 1 µM [26]: 88%; growth at 10 µM [27]: -15%; growth at 10 µM [28]: -90%; growth at 10 µM [29]: -23%; growth at 10 µM [30]: -30%; growth at 10 µM [31]: -10%; growth at 100 µM [32]: 9%; growth at 100 µM [33]: 14%; growth at 100 µM [34]: -24%
